In ChEMBL document CHEMBL3091364, “Benzyloxybenzylammonium chlorides: Simple amine salts that display anticonvulsant activity” (Bioorg Med Chem, 2013):
The source made the active and inactive calls. No cut-off for these calls is given here.

Legend:
[1] = system: Mus musculus; assay: Anticonvulsant activity in albino CF-1 mouse assessed as protection against maximal electroshock-induced seizures at 100 mg/kg, ip; type: functional, organism-based; design: dose 100 mg/kg
Outline: (§1)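 Screened under the NINDS ASP in male albino Carworth Farms No. 1 mice (ip) or male albino Sprague-Dawley rats (ip or po), using MES, 6 Hz (32 mA) and subcutaneous pentylenetetrazol seizure tests. Initial qualitative tests used preset doses (e.g., 30, 50, 100 mg/kg). ED50 values with 95% confidence intervals came from dose–response data collected at the time of peak effect.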

[2] = system: Mus musculus; assay: Anticonvulsant activity in ip dosed albino CF-1 mouse assessed as protection against 6 Hz psychomotor seizure measured at 0.5 hrs; type: functional; settings: albino CF-1, ip; outline: as §1

SMILES | Activity [1] | ED50 [2]
Fc1cccc(COc2ccccc2)c1 | inactive | 
COC[C@@H](NC(C)=O)C(=O)NCc1ccccc1 [LACOSAMIDE] |  | 10 mg/kg
